Assay outcomes from PubChem.
L major viab: reduces viability of Leishmania major promastigotes; inhibition, % at 10 µM; resazurin fluorescence viability; actives 9% (n = 200,000); in the data active = inhibition above about 50%;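 also: promastigotes grown with compound for 44 hours at 28 °C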
Diaphorase inh: counter-screen for diaphorase-based assays: diaphorase inhibitors and chemical oxidizers. AID 1217. inhibition, % at 20 µM. diaphorase resazurin-to-resorufin fluorescence, NADH, 16 min; bacterial (C. kluyveri) enzyme, not human. actives 0.69% (n = 190,000);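 active = primary screen inhibition at 20 µM above a set limit, cut at about 50% in these data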
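material = Clostridium kluyveri diaphorase enzyme | amount = 0.14 U/mL diaphorase, enzyme working solution | schedule = incubation 16 min, room temperature | detection = fluorescence of resorufin formed from resazurin, Ex 544/Em 590 nm | benchmarks = positive control minus NADH, DMSO neutral control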
WT yeast gro inh: growth inhibition of WT yeast, mitochondrial fusion screen | mitochondrial fusion phenotypic screen, WT strain | inhibition, % at 10 µM | actives 2.1% (n = 190,000); in the data active = inhibition above about 58%; tested in S. cerevisiae
ROMK mod: modulates human ROMK potassium channel activity; Tet-inducible ROMK, thallium flux fluorescence; actives lie on both sides; B-score at 10 µM; actives 2% (n = 130,000); AID 1918;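 active = signal ratio slope over the read window, or its plate-corrected B-score, at least 3 SD from the plate mean, either direction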;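 also: B-score of the F/F0 ratio slope over 7 to 12 s after thallium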
Target sequence (P48048 whole entry, looked up): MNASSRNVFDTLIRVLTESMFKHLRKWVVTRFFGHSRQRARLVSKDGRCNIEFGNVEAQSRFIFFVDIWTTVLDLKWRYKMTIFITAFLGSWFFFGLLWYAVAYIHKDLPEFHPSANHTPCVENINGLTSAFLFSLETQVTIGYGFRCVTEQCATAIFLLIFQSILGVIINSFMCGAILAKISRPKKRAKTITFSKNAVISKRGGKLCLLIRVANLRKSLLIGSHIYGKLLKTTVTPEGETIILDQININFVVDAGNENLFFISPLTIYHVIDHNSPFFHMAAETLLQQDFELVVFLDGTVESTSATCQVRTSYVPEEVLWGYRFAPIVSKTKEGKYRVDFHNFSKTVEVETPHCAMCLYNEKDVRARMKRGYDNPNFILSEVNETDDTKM
Cl transport mod: KCC2 (human) Cl- transport modulation; actives 2.2% (n = 190,000); KCC2 cells, thallium flux FluoZin-2 fluorescence; B-score of Tl+ flux slope (higher = more flux/activation; lower = inhibition) at 10 µM; Q9H2X9;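 active = thallium flux slope and its plate-corrected score both differing from the plate sample mean at a set confidence after two filtering rounds, in either direction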;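 also: slope of fluorescence scaled to starting intensity during 10 to 20 s after thallium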
Diaphorase act: diaphorase activation or chemical reduction counter-screen; actives 0.005% (n = 190,000); AID 1229; activation factor at 20 µM; Diaphorase/resazurin coupled assay, resorufin fluorescence, 16 min; hits give high values; 1 = vehicle wells, 0 = NADH-free wells;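 active = diaphorase activity raised at least twofold by the compound at 20 µM; inactive = activation factor below 2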
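Material: purified diaphorase enzyme from Clostridium kluyveri; Also added: 0.114 mM NADH and 0.1 mM resazurin, final amounts; Doses: single compound dose of 20 µM, 1% DMSO final; Times: 16 min enzyme reaction, ambient temperature; Detection: resorufin fluorescence, excitation 544 nm, emission 590 nm; Measure: increased resorufin signal from activators or reducing compounds.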
Hits are given with their value; i = inactive; nt = no result shown. A selection: hits, their analogues and other compounds. The true share with any hit is near 12%.

SMILES | L major viab | Diaphorase inh | WT yeast gro inh | ROMK mod | Cl transport mod | Diaphorase act
CC(=O)c1nn(-c2cccc(Br)c2)cc1C(=O)c1ccc(Cl)cc1 | i | i | i | i | i | i
CC1CC(C)CN(Cc2nc(N)nc(Nc3ccccc3)n2)C1 (configuration not stated) | i | i | i | nt | i | i
CSc1nc(SCC(=O)O)c2sc3nc(-c4ccccc4)c4c(c3c2n1)CCC4 | nt | nt | nt | i | 6.1 | nt
O=C(NC(=S)Nc1ccc(Cl)cn1)c1cccs1 | i | i | i | nt | 21 | i
CCN(C(=O)CSc1nnc(-c2ccncc2)n1Cc1ccccc1)C1CCS(=O)(=O)C1 (configuration not stated) | i | i | i | i | i | i
CS(=O)(=O)N(CC(=O)Nc1ccccc1C(=O)NCc1ccccc1)c1ccc2c(c1)OCCO2 | i | i | i | i | i | i
Cc1[nH][nH]c(=O)c1C(c1ccc(-c2cccc(C(=O)O)c2)o1)c1c(C)[nH][nH]c1=O | i | i | i | i | i | i
COC(=O)c1cccc(NC(=O)NC2CCCN2S(=O)(=O)c2ccc(Cl)cc2)c1 (configuration not stated) | 76 | i | i | nt | i | i
CC(C)c1ccccc1OCC(=O)NC1CCCc2ccccc21 (configuration not stated) | i | i | 60.8 | nt | i | i
N#CC1(Cc2ccccc2)c2ccccc2C=CN1C(=O)c1ccccc1 (configuration not stated) | 82.2 | i | i | i | i | i
CCOc1ccc(C2C=C(c3ccccc3)Nc3ncnn32)cc1 (configuration not stated) | i | i | i | -2.7 | nt | i
COc1ccc(CNC(=O)CN(Cc2ccc(Cl)cc2)S(=O)(=O)c2ccccc2)cc1 | i | i | i | i | i | i
CN(CC(=O)Nc1nc2ccccc2s1)S(=O)(=O)c1ccc(Cl)cc1 | 87.8 | i | i | i | i | i
CC(C)[C@H](NC(=O)c1ccccc1)C(=O)OCC(=O)N1CC(=O)Nc2ccccc21 | i | i | i | i | i | i
CCCCn1c(N)c(-c2nc3ccccc3o2)c2c([N+](=O)[O-])nn(CC)c(=O)c21 | i | i | i | i | i | i
CCc1ccccc1NC(=O)c1ccc([N+](=O)[O-])s1 | 100 | i | i | i | i | i
O=C(NNc1nc(-c2ccc(Br)cc2)cs1)c1ccco1 | i | i | i | i | i | i
O=C(Nn1c(Cc2ccccc2)nc2ccccc2c1=O)c1c(O)c2cccc3c2n(c1=O)CCC3 | i | i | 68.3 | i | i | i
CC1CCCC(C)N1C(=O)COc1ccc(C(=O)Nc2ccccc2N2CCOCC2)cc1 (configuration not stated) | i | i | i | i | i | i
O=C(COC(=O)c1cc([N+](=O)[O-])ccc1NCCO)Nc1ccc2c(c1)OCO2 | i | i | i | i | i | i
O=C(NCc1ccccc1)c1cccc(NC(=O)c2ccco2)c1 | 98 | i | i | nt | i | i
CC(C(=O)Nc1cccnc1)n1cc([N+](=O)[O-])cn1 (configuration not stated) | i | i | i | i | i | i
CCC(C)[C@H](NC(=O)NCCCOC(C)C)C(=O)OC (some centres not stated) | nt | nt | nt | nt | i | nt
COc1ccc(/C=N/Nc2nc3ccccc3[nH]2)cc1OC | 99.2 | i | i | i | i | i
Nc1c(S(=O)(=O)c2ccccc2)c2nc3ccccc3nc2n1/N=C/c1cccc(O)c1 | 91 | i | i | nt | i | i
SMILES | L major viab | Diaphorase inh | WT yeast gro inh | ROMK mod | Cl transport mod | Diaphorase act
CC(Oc1ccc(Cl)cc1Cl)C(=O)NCCN1CCOCC1 (configuration not stated) | 79 | i | i | nt | i | i
C=CCOc1ccc(/C=N/N2C(=O)C(CC(=O)Nc3ccc(F)cc3F)SC2=NC)cc1 (configuration not stated) | i | i | i | nt | i | i
CCOC(=O)Cn1nc(-c2ccc(F)cc2)oc1=O | i | i | i | i | i | i
O=C(NCc1ccc(C(F)(F)F)cc1)C1CC(c2ccccc2[N+](=O)[O-])=NO1 (configuration not stated) | i | i | i | nt | i | i
CN(c1ccc(C(=O)N2CCN(Cc3ccc4c(c3)OCO4)CC2)cc1)S(=O)(=O)c1ccccc1 | 95.5 | i | i | i | nt | i
c1ccc(OCCN2C3=NCCN3c3ccccc32)cc1 | 100.5 | i | i | i | i | i
O=C(NCc1ccccc1Cl)C1CCN(S(=O)(=O)c2ccc(F)cc2)CC1 | i | i | i | nt | i | i
Cc1cc(C)c(CN2CCN(Cc3ccc(C)o3)C(CCO)C2)c(-n2cccn2)c1 (configuration not stated) | i | i | i | i | i | i
C=C(C)C1CC=C(C)/C(=N/NC(=O)c2ccc(NC(=O)CC)cc2)C1 (configuration not stated) | 99.2 | i | i | i | i | i
CN(C)c1ncnc2c1NC1=C(S2)C(=NCCCC(=O)O)CC(C)(C)C1 | i | i | i | nt | i | i
CC(C)c1c(O)c2c(n(-c3ccccc3)c1=O)CCCC2 | i | i | i | i | i | i
Nc1nc(NCCCN2CCOCC2)nc(Nc2ccc(Cl)cc2)c1[N+](=O)[O-] | nt | nt | nt | i | i | nt
COC(=O)[C@H](Cc1ccccc1)NC(=O)O[C@H]1C(=O)c2ccc(OC)cc2O[C@@H]1c1ccc2c(c1)OCO2 | i | i | 62.0 | i | i | i
O=c1[nH]c(CSc2nc3ccccc3s2)nc2ccccc12 | nt | nt | nt | nt | i | nt
COc1ccc(/C=C/C(=O)c2ccc(O)cc2)cc1 | i | i | i | nt | i | i
O=C(CCNc1ccc(F)cc1)c1ccco1 | 97 | i | i | nt | i | i
COc1cccc2cc(C(C)N(CCCN3CCOCC3)C(=S)Nc3ccccc3C)oc12 (configuration not stated) | i | i | i | i | i | i
Fc1nc(F)c(F)c(NCCCNc2c(F)c(F)nc(F)c2F)c1F | i | i | 72 | i | i | i
C#CCNC(=O)C1=C[C@@H](c2csc3ccccc23)C[C@@H](OCc2ccc(CO)cc2)O1 | i | i | i | nt | i | i
O=C(NCC(c1cccnc1)N1CCN(c2ccccc2)CC1)OCc1ccccc1 (configuration not stated) | 96 | i | i | i | nt | i
CC(C)Oc1cccc(C(=O)C2CCCN(Cc3cccn3-c3ccccn3)C2)c1 (configuration not stated) | 97.6 | i | i | i | i | i
Cc1nn2c(CN(C(=O)COc3ccccc3)c3ccccc3)nnc2c2ccccc12 | 80.6 | i | i | nt | i | i
Cc1ccc(-c2cc(-c3ccccc3C)[nH]n2)c(O)c1 | i | i | 65.2 | i | i | i
COc1ccc(C(=O)NNC(=O)CSc2nnc(-c3cccnc3)o2)cc1 | i | nt | i | i | i | nt
c1ccc2c(c1)nc(NCc1ccc3c(c1)OCO3)n2CCN1CCOCC1 | i | i | i | i | i | i
